Source: PubChem BioAssay
FLuc stim CS = FLuc activators, initial screening, artefact control for FLuc-dependent activation tests, biochemical, ATPlite luminescence. Luciferin 4-monooxygenase (Photinus pyralis), P08659. ATPlite luciferase biochemical, 10 min; 0 = ATP-free wells, 1 = DMSO control. activation factor at 10 µM. 200,000 tested, under 10 active. AID 1027, 2008;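 active = luciferase activation factor, scaled between plate controls, of at least 2 with compound at 10 µM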
Target sequence (P08659 whole entry, looked up): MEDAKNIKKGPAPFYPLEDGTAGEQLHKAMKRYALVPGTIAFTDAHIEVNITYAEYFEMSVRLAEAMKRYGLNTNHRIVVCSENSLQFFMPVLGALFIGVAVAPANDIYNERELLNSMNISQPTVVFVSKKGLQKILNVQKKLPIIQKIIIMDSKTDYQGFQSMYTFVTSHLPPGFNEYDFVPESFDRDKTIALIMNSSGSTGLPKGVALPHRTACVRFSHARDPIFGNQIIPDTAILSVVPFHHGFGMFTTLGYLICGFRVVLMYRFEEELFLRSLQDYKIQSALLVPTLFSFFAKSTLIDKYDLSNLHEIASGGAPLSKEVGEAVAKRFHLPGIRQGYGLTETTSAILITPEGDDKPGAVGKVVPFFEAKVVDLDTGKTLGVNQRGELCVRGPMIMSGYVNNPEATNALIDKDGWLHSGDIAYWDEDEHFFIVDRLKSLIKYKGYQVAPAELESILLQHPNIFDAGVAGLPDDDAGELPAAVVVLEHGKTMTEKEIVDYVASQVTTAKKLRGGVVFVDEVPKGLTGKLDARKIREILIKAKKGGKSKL
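test system = cell-free luciferase reagent | medium = PBS as buffer for the ATP substrate | dosing = test compounds dosed from 2 mM stocks in 100% DMSO | incubation = 10 min at ambient temperature | detection = luminescence measurement of luciferase light output | benchmarks = low control with PBS replacing ATP, high control enzyme plus ATP without compound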
PPC-1+TRAIL kill = compounds killing PPC-1 cancer cells with TRAIL present, primary screen, TRAIL potentiator project, ATPLite luminescence, uHTS; AID 1443, 2008; 220,000 tested, 0.41% active; PPC-1 cells + TRAIL, ATPLite viability luminescence; cell killing (% activity), % at 4 µM or 5 µM;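 active = cell killing above 50% in the first pass at 4 µM, then a duplicate retest at 5 µM averaging 50% or more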;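 also: plate controls were cells with TRAIL plus DMSO for no effect and medium-only wells lacking cells for full effect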
TRAIL sens C8 = viability loss with TRAIL in NB7+C8 cells, primary screen, TRAIL sensitizer project, cell-based, ATPlite luminescence; inhibition (viability loss, TRAIL sensitization), % at 10 µM; 360,000 tested, 1% active; AID 624354, 2012;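 active = compounds causing at least 50% loss of cell viability in the single-dose screen, relative to plate controls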
FLuc inh counter = firefly luciferase enzyme inhibitors, primary screen, artefact control for luciferase-based inhibitor screens, biochemical, luminescence, ATPLite; Luciferin 4-monooxygenase (Photinus pyralis), P08659; inhibition, % at 10 µM; 200,000 tested, 1.5% active; 10 min;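 active = inhibition above about 50% when tested at 10 µM, limit read from the data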
HSP90 inh = HSP90 inhibitors, primary screen, cell lysate, luminescence; Heat shock protein HSP 90 (rabbit reticulocyte lysate; luciferase refolding); 290,000 tested, 0.91% active; Rabbit reticulocyte lysate, luciferase refolding luminescence, 3 h; inhibition, % at 5.6 µM;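 active = inhibition above the screen-wide mean plus 3 SD, computed separately per campaign, cut at about 16% in these data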;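 also: 0% = DMSO wells and 100% = 60 µM geldanamycin wells; inhibitors lower the luminescence because luciferase stays unfolded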
HSP90 confirm = HSP90 inhibitors, confirmation, cell lysate, luminescence; inhibition, % at 5.9 µM; rabbit reticulocyte lysate, luciferase refolding luminescence, 3 h; 2,300 tested, 64% active; shares compounds with HSP90 inh; in the data active = inhibition above about 18%;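 also: 0% = vehicle wells and 100% = reference inhibitor wells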
FLuc counter = firefly luciferase inhibitors, HSP90 counter-screen, confirmation, artefact control for HSP90 inhibitor project, biochemical, luminescence, triplicate | purified native firefly luciferase | 2,300 tested, 48% active | AID 1847, 2009 | inhibition, % at 5.9 µM | shares compounds with HSP90 inh;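 active = inhibition above the mean inhibition of all tested sample wells plus 3 SD, cut at about 10% in these data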;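 also: 0% = DMSO with luciferase and 100% = wells lacking luciferase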
Numbers without * were called inactive; . = no result shown. This is a sample that favours compounds with a hit; in the whole collection about 2% have one here.

SMILES	FLuc stim CS	PPC-1+TRAIL kill	TRAIL sens C8	FLuc inh counter	HSP90 inh	HSP90 confirm	FLuc counter
O=C(c1cn(-c2ccccc2)nc1-c1ccc(Br)cc1)N1CCOCC1	1.1	9	-5	-8	95*	1	-1
C[C@@H]1CN([C@H](C)CO)C(=O)CCCn2nncc2CO[C@@H]1CN(C)S(=O)(=O)c1ccc2c(c1)OCCCO2	.	.	-3	.	.	.	.
Fc1ccc(-n2nnc(-c3cnc4ccccc4c3)n2)cc1	0.3	43	61*	74*	19*	81*	77*
COCCNC(=O)C1(C)CCCN(Cc2ccc(-n3ccnc3)cc2)C1 (centres undefined)	.	.	-10	.	.	.	.
COc1ccc(N2CC(C(=O)Nc3ccccc3C(=O)NCc3ccco3)CC2=O)cc1 (centres undefined)	1	22	-8	-4	-2	.	.
Cc1ccn2c(CC(C)(C)C)c(-c3ccc(F)cc3)nc2c1	.	.	10	.	.	.	.
COc1ccc(-c2c(C)nc3c(-c4ccc(F)cc4)cnn3c2N)cc1	.	.	22	.	17*	16*	11*
COc1cccc(/C=N/Nc2ncccc2[N+](=O)[O-])c1OC	.	24	10	.	67*	77*	70*
Cc1cccc(/C=C2/Sc3ccc(C(=O)NCCCN4CCOCC4)cc3NC2=O)c1	.	.	13	.	0	.	.
CC(=O)Nc1cc2nn(-c3ccccc3)nc2cc1C	.	.	46	.	21*	32*	21*
COc1cc(/C=N/NC(=O)c2ccccc2O)ccc1OCC(=O)Nc1ccccc1	.	.	-2	.	-6	.	.
Cc1ccccc1C1CC(=O)Oc2cc(O)ccc21 (centres undefined)	.	.	-17	.	.	.	.
O=C(Nc1ccc(NC(=O)C2CCCCC2)cn1)c1ccco1	0.1	58*	70*	86*	22*	55*	47*
Nc1ccccc1SC1CC(=O)N(Cc2ccccc2)C1=O (centres undefined)	1	-13	4	-4	-1	.	.
CCn1ccnc1CN(C)C(=O)CCc1nnc(CCC2CCCCC2)o1	1.1	20	-5	-6	0	.	.
Cc1cc(C(=O)COC(=O)c2ccc(O)cc2)c(C)n1-c1ccccc1F	0.6	9	7	42	50*	58*	49*
COc1ccccc1OCc1ccc(C(=O)N(C)c2ccccc2)o1	.	.	-8	.	32*	4	-2
C[C@H]1CN([C@@H](C)CO)C(=O)CCCn2cc(nn2)CO[C@@H]1CN(C)C(=O)Nc1ccc2c(c1)OCCO2	.	.	-1	.	.	.	.
O=C(/C=C/c1cnc2ccccc2n1)NC12CC3CC(CC(C3)C1)C2	0.6	23	3	42	28*	44*	32*
O=C1c2ccccc2NC(c2ccc3c(c2)OCCO3)N1c1ccc2c(c1)OCCO2 (centres undefined)	0.8	42	64*	18	22*	17*	3
Cc1ccccc1NC1=C/C(=N\S(=O)(=O)c2cccs2)c2ccccc2C1=O	1	26	90*	1	35*	91*	-2
CC[C@]12c3[nH]c4ccc(OC)cc4c3CCN1C(=O)C(CC(=O)NCCc1ccccn1)C[C@@H]2C(=O)N1CCN(C(=O)c2ccco2)CC1 (some centres undefined)	.	.	-12	.	.	.	.
OC(COc1cccc2ccccc12)CN1CCN(c2ccccc2)CC1 (centres undefined)	.	4	-22	.	12	7	0
O=C(Cn1cc(C(=O)c2ccco2)c2ccccc21)NC1CC1	1.1	20	1	-6	25*	-9	-11
O=C1OCC(CO)(CO)N=C1NNc1ccccc1[N+](=O)[O-]	.	10	17	.	21*	9	4
CC(NC(=O)CSc1nnc(-c2cccnc2)n1N)c1ccccc1 (centres undefined)	1	-2	-16	-2	18*	0	-7
CC(=O)c1ccc(NC(=O)c2ccc(C)c(S(=O)(=O)N3CCOCC3)c2)cc1	.	.	-4	.	-2	.	.
CCN(CC)C(=O)CSc1nnc(CSc2ncccn2)n1C	.	-6	17	.	-2	.	.
